Measured values from PMC8867604 (European journal of pharmacology, 2020).
Like-named read-outs stand apart in the source and are kept apart here. Blank lines part the entries; values can stand above or below the compound they belong to. Residues, ends and D or L forms follow the SMILES beside them. *: point of attachment. Cbz = O=C(OCc1ccccc1)*; OtBu = CC(C)(C)O*

Legend:
Assay type in all cases: cell-based, human
HEK293 cells = conditions: for IC50: Homo sapiens, HEK293, 24 h, read-out: IC50 (cell viability)
NF-κB [1] = test: NF-κB luciferase reporter assay, antagonists with TNFα stimulation; conditions: for effect on NF-κB expression / effect on NF-κB pathway activity / mode of action on NF-κB signaling: TNFα stimulated, 24 h; for effect on NF-κB pathway activity: at low micromolar concentrations; for EC50: Homo sapiens, HEK293, 24 h, read-out: EC50 (NF-kB reporter)
NF-κB [2] = test: NF-κB luciferase reporter assay, agonists without TNFα; conditions: HEK293 reporter cells, no TNFα, 24 h
Outline: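 HEK293 stable NF-κB GFP-luciferase reporter line grown in DMEM with 10% FBS and 1% pen/strep at 37°C, 5% CO2. Seeded 1x10^4/well (96-well) or 1x10^3/well (384-well) 12 h before dosing across a concentration range in fresh medium, with vehicle-only controls. Incubated 24 h, then luminescence read. Drug/vehicle luminescence ratio plotted against log10 concentration to derive EC50. Triplicate or quadruplicate doses, ≥3 experiments.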

MAF1329 ependymoma cells = test system: MAF1329 ependymoma cells
[3] = at low or mid-range micromolar concentrations
[4] = at low micromolar concentrations

effect on NF-κB expression (NF-κB [1]; [3]): agonistic effect
Compound: Cc1ccc(S(=O)(=O)/C=C/C#N)cc1 [BAY 11–7082]
cytotoxic effect (HEK293 cells): no cytotoxic effect

effect on NF-κB expression (NF-κB [1]; [3]): agonistic effect
Compound: CC(C)(C)c1ccc(S(=O)(=O)/C=C/C#N)cc1 [BAY 11–7085]
cytotoxic effect (HEK293 cells): no cytotoxic effect

effect on NF-κB expression (NF-κB [1]; [3]): agonistic effect
Compound: Br.Cc1cc2nc(NCCCO)n(CC(=O)c3cc(C(C)(C)C)c(O)c(C(C)(C)C)c3)c2cc1C [CID 2858522]
cytotoxic effect (HEK293 cells): no cytotoxic effect

effect on NF-κB expression (NF-κB [1]; HEK-293 reporter cells): no specific effect | EC50 (NF-κB [1]): 35 µM
Compound: O=c1cc(-c2ccc(O)c(O)c2)oc2cc(O)cc(O)c12 [Luteolin]
IC50 (HEK293 cells): > 100 µM

mode of action on NF-κB signaling (NF-κB [1]; HEK-293 reporter cells): work antagonistically
Compound: C[C@]1(CO)CN(c2cc(C(=O)Nc3ccc4c(c3)-c3c(c(C(N)=O)nn3-c3ccc(F)cc3)CC4)c(Cl)cn2)C[C@@]1(C)CO [PF-184]
effect on cell viability (HEK293 cells): did not result in a decrease of cell viability

EC50 (NF-κB [1]): > 100 µM | effect on NF-κB expression (NF-κB [1]; [3]): agonistic effect
Compound: Oc1cc(O)cc(/C=C/c2ccc(O)c(O)c2)c1 [Piceatannol]
cytotoxic effect (HEK293 cells): no cytotoxic effect | IC50 (HEK293 cells): > 100 µM

EC50 (NF-κB [1]): 4.27 µM
Compound: CS(=O)(=O)N1CCN(Cc2cc3nc(-c4cccc5[nH]ncc45)nc(N4CCOCC4)c3s2)CC1 [Pictalisib, 2-(1 H -Indazol-4-yl)-6-(4-methanesulfonyl-piperazin-1-ylmethyl)-4-morpholin-4-yl-thieno[3,2-d]pyrimidine]
IC50 (HEK293 cells): 7.47 µM

EC50 (NF-κB [1]): < 0.001 µM
Compound: NC(=O)Nc1sc(-c2ccc(F)cc2)cc1C(N)=O [TCPA-1, 2-[(Aminocarbonyl)amino]-5-(4-fluorophenyl)-3-thiophenecarboxamide]
effect on cell viability (HEK293 cells; at low concentrations): did not result in a decrease of cell viability

Further lines, the compound ahead of its results:

Compound: CCNC(=O)[C@H]1O[C@@H](n2cnc3c(N)nc(NCCc4ccc(CCC(=O)O)cc4)nc32)[C@H](O)[C@@H]1O [CGS 21680]
NF-κB agonist effect (NF-κB [2]): no effect

Compound: COc1cc(O)cc(O)c1C(=O)/C=C/c1ccccc1 [Cardamonin]
effect on cell viability (HEK293 cells; [4]): without effecting cell viability | effect on NF-κB pathway activity (NF-κB [1]): act as agonists and increased pathway activity | change in cell viability of MAF1329 (MAF1329 ependymoma cells; C11orf95-RELA fusion positive ependymoma cell culture): no change in cell viability

Compound: CC1=C(O)C(=O)C=C2C1=CC=C1[C@@]2(C)CC[C@@]2(C)[C@@H]3C[C@](C)(C(=O)O)CC[C@]3(C)CC[C@]12C [Celastrol]
IC50 (HEK293 cells): 0.475 µM | effect on cell viability (HEK293 cells; [4]): without effecting cell viability | EC50 (NF-κB [1]): 0.082 µM | effect on NF-κB pathway activity (NF-κB [1]): act as agonists and increased pathway activity | IC50 (MAF1329 ependymoma cells; Homo sapiens, read-out: IC50 (cell viability of MAF1329)): 1.7 µM

Compound: O=C(c1ccc(Nc2nccc(-c3cc4ccccc4s3)n2)cc1)N1CCC(N2CCCC2)CC1 [IKK-16]
effect on cell viability (HEK293 cells): no specific effect | effect on NF-κB expression (NF-κB [1]; HEK-293 reporter cells): no specific effect

Compound: O=C(Nc1cc(C(F)(F)F)cc(C(F)(F)F)c1)c1cc(Cl)ccc1O [IMD 0354]
IC50 (HEK293 cells): 1.56 µM | effect on cell viability (HEK293 cells; at low concentrations): did not result in a decrease of cell viability | mode of action on NF-κB signaling (NF-κB [1]; HEK-293 reporter cells): work antagonistically | EC50 (NF-κB [1]): 0.292 µM

Compound: CC[C@H](C)[C@H](NC(=O)OCc1ccccc1)C(=O)N[C@@H](CCC(=O)OC(C)(C)C)C(=O)N[C@@H](C)C(=O)N[C@H](C=O)CC(C)C [PSI] (Cbz-IE(OtBu)AL-aldehyde)
effect on cell viability (HEK293 cells): without effecting cell viability | effect on NF-κB pathway activity (NF-κB [1]): act as agonists and increased pathway activity

Compound: CC(=O)O[C@@]12C[C@@H](C)[C@@]3(O)[C@@H](C=C(CO)C[C@]4(O)C(=O)C(C)=C[C@@H]34)[C@@H]1C2(C)C [Prostratin]
concentration at which NF-κB agonist activity was seen (NF-κB [2]): 1000 nM

Compound: [O-][S+](c1ccccc1)c1ccc2nnnn2n1 (stereo not drawn) [Ro106–9920]
effect on cell viability (HEK293 cells): did not result in a decrease of cell viability

Compound: C=C(C)[C@@H]1CC[C@]2(C(=O)O)CC[C@]3(C)[C@H](CC[C@@H]4[C@@]5(C)CC[C@H](O)C(C)(C)[C@@H]5CC[C@]43C)[C@@H]12 [betulinic acid, Betulinic acid]
concentration at which NF-κB agonist activity was seen (NF-κB [2]): 100,000 nM
